In the array DNA melting data of Ke et al. (doi:10.1101/2024.01.08.574731) one finds Tm and folding enthalpy data, which are given here for 37 sequences.

A short description of data set [1]: melting temperature; fluorescence melt of hairpins on a sequencing array, two-state fit, raised by 9.35 °C to match UV melts. The following applies: sodium 0.088 M. Put shortly: (§1)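 Library hairpins on a sequenced MiSeq flow cell carried annealed Cy3 and quencher oligos, and their Cy3 fluorescence was imaged in 50 mM Na-HEPES pH 8.0 with 25 mM NaCl, in 2.5 °C steps up to 60 °C. Signals were normalised to Cy3 before quenching and to control constructs. Melting temperature and folding enthalpy were obtained from bootstrapped two-state fits, combined by inverse-variance weighting across four replicates, and the fitted temperatures were then raised by 9.35 °C to match UV melts.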

A short description of data set [2]: folding enthalpy; higher = less favourable; fluorescence melt of hairpins on a sequencing array, two-state fit. The following applies: sodium 0.088 M. Put shortly: as §1

On to CGCCTCGGAAACGAGCG (((.(((....)))))), for which the Tm in data set [1] is 54.8 °C. The folding enthalpy in data set [2] is -26.9 kcal/mol.
CGCGACCGGAAACGGGCG (((..(((....)))))): the Tm in data set [1] is 60 °C. Also, the folding enthalpy in data set [2] was -11.7 kcal/mol.
The matching figures for CGCGATCGGAAACGAGCG (((..(((....)))))): 53 °C and -34.2 kcal/mol.
As to CGCGCGGAAACGCCGCG ((((((....))).))), in data set [1], the Tm came out at 69.2 °C. Moreover, in data set [2], the folding enthalpy is -20 kcal/mol.
Consider CGCGCGGAAACGCCGGCG ((((((....)))..))), for which, in data set [1], the Tm came out at 54.3 °C. Moreover, in data set [2], the folding enthalpy is -22.2 kcal/mol.
With CGCGGAAAGGTCCGCG ((((((....)))))), the Tm in data set [1] is 61.9 °C. The folding enthalpy in data set [2] is -45.8 kcal/mol.
Turning to CGCGGAACTGTCCGCG ((((((....)))))), in data set [1], the Tm stood at 64.8 °C. Besides, the folding enthalpy in data set [2] was -45.6 kcal/mol.
Take CGCGGAACTTCCGCG ((((((...)))))): in data set [1], the Tm was determined as 61.3 °C. The folding enthalpy in data set [2] is -37.8 kcal/mol.
In the case of CGCGGAATTATCCGCG ((((((....)))))), the Tm in data set [1] came to 67.2 °C. In addition, the folding enthalpy in data set [2] was -41.5 kcal/mol.
The matching figures for CGCGGACCAATCCGCG ((((((....)))))): 62.2 °C and -39.2 kcal/mol.
As for CGCGGACCTCTCCGCG ((((((....)))))), in data set [1], the Tm came out at 68.7 °C. Further, the folding enthalpy in data set [2] is -31.9 kcal/mol.
Regarding CGCGGACGGAAACGTGCG (((..(((....)))))), in data set [1], the Tm was determined as 50 °C. Further, the folding enthalpy in data set [2] was -36.2 kcal/mol.
For CGCGGACGGCTCCGCG ((((((....)))))), the Tm in data set [1] turned out to be 68.5 °C. For the same sequence, the folding enthalpy in data set [2] is -23.5 kcal/mol.
The like results for CGCGGATAACTCCGCG ((((((....)))))) were, in that order, 62.2 °C and -38 kcal/mol.
In the case of CGCGGGCGGAAACGCGCG (((..(((....)))))), in data set [1], the Tm is 65.4 °C. In addition, the folding enthalpy in data set [2] was -14.9 kcal/mol.
With CGCGTACGGAAACGTGCG (((..(((....)))))), the Tm in data set [1] came out at 50 °C. Moreover, in data set [2], the folding enthalpy is -23.7 kcal/mol.
Take CGCGTCCGGAAACGGGCG (((..(((....)))))): the Tm in data set [1] amounted to 55.2 °C. Further, in data set [2], the folding enthalpy is -14 kcal/mol.
On to CGCTCGGAAACGAAGCG ((((((....))).))), for which, in data set [1], the Tm stood at 53.6 °C. Moreover, the folding enthalpy in data set [2] is -29.5 kcal/mol.
Take CGCTCGGAAACGACAGCG ((((((....)))..))): in data set [1], the Tm came out at 45 °C. In addition, in data set [2], the folding enthalpy was -25.5 kcal/mol.
With CGCTCGGAAACGAGTGCG ((((((....)))..))), in data set [1], the Tm worked out at 44.9 °C. Also, in data set [2], the folding enthalpy is -15.8 kcal/mol.
With CGCTGACGGAAACGTGCG (((..(((....)))))), the Tm in data set [1] is 47.5 °C. Further, the folding enthalpy in data set [2] is -26.1 kcal/mol.
For the sequence CGCTGCCGGAAACGGGCG (((..(((....)))))), the Tm in data set [1] was 46.7 °C. Also, in data set [2], the folding enthalpy was -22.8 kcal/mol.
As for CGCTGCGGAAACGCCGCG (((.(((....))).))), in data set [1], the Tm is 56.5 °C. For the same sequence, the folding enthalpy in data set [2] was -29.1 kcal/mol.
For CGCTTCGGAAACGATGCG (((.(((....))).))), the Tm in data set [1] turned out to be 54.6 °C. In addition, the folding enthalpy in data set [2] is -43.3 kcal/mol.
CGGAACCGGAAACGGCCG (((..(((....)))))): the Tm in data set [1] stood at 40.1 °C. In data set [2], the folding enthalpy was -23.2 kcal/mol.
Regarding CGGAACGGAAACGTCCG (((.(((....)))))), the Tm in data set [1] is 47.8 °C. In data set [2], the folding enthalpy was -30.1 kcal/mol.
CGGAAGCGGAAACGCCCG (((..(((....)))))): the Tm in data set [1] was found to be 50.5 °C. Besides, in data set [2], the folding enthalpy was -21.3 kcal/mol.
In the case of CGGAATCGGAAACGACCG (((..(((....)))))), the Tm in data set [1] came to 35.3 °C. Also, the folding enthalpy in data set [2] is -16.6 kcal/mol.
The matching figures for CGGACCCGGAAACGGCCG (((..(((....)))))): 38.9 °C and -18.8 kcal/mol.
The matching figures for CGGACGCGGAAACGCCCG (((..(((....)))))): 48.8 °C and -25.3 kcal/mol.
The matching figures for CGGACGGAAACGTTTCCG ((((((....)))..))): 46.4 °C and -12.5 kcal/mol.
CGGAGCGGAAACGCACCG (((.(((....))).))): the Tm in data set [1] amounted to 58.7 °C. Further, the folding enthalpy in data set [2] was -35 kcal/mol.
For CGGAGCGGAAACGCGCCG (((.(((....))).))), in data set [1], the Tm worked out at 68.6 °C. The folding enthalpy in data set [2] is -27 kcal/mol.
Take CGGAGTCGGAAACGACCG (((..(((....)))))): the Tm in data set [1] turned out to be 41.3 °C. For the same sequence, the folding enthalpy in data set [2] is -15.9 kcal/mol.
For the sequence CGGATCGGAAACGAACCG (((.(((....))).))), the Tm in data set [1] worked out at 52 °C. The folding enthalpy in data set [2] is -42.7 kcal/mol.
For the sequence CGGATCGGAAACGACCCG (((.(((....))).))), the Tm in data set [1] came out at 50 °C. Also, the folding enthalpy in data set [2] is -38.1 kcal/mol.
With CGGATGAAAATCCG (((((....))))), in data set [1], the Tm is 56 °C. Also, in data set [2], the folding enthalpy is -25.5 kcal/mol.
